Data set [1] concerns the target Metabotropic glutamate receptor 1 (Rattus norvegicus, UniProt P23385). The data set can be described thus: Antagonist activity at rat mGluR1a expressed in CHO cells assessed as inhibition of intracellular calcium ion mobilization by FLIPR assay. Type of data set: functional, cell-based. Background: Calcium assays in cells follow changes in intracellular calcium, usually with a dye or a luminescent sensor.

Data set [2] in a line: Oral bioavailability in rat at 1 mg/kg, po. Format: ADME, organism-based. The settings on record: in vivo.
Data set [3] is described as follows: Oral bioavailability in rat at 5 mg/kg, po. Type of data set: ADME, organism-based. The settings on record: in vivo.
Data set [4] can be described thus: Cmax in rat. Type of data set: ADME, organism-based. The settings on record: in vivo. The procedure, abridged:
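Maximum plasma concentration (ng/ml) measured after oral administration in rat.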

Data set [5] can be described thus: Plasma clearance in rat. Format: ADME, organism-based.
In data set [6] the test system is Mus musculus. As to the kind of experiment: Reduction of inflammatory pain in early phase of formalin-induced mouse at 30 mg/kg, po. Format: ADME, organism-based. To be noted: in vivo. Set-up: dose 30 mg/kg, route oral. The procedure, abridged:
(§1)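 Mice given compound po at 10 or 30 mg/kg, 30 min before 20 µl 1% formalin into left hind paw; nociceptive behaviour time (s) scored in early phase (0–5 min) and late phase (20–60 min); n = 8-19; significance p < 0.05 / p < 0.01 versus vehicle.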

Data set [7] has as its system Mus musculus. As to the kind of experiment: Reduction of inflammatory pain in late phase of formalin-induced mouse at 30 mg/kg, po. Type of data set: ADME, organism-based. More on the design: dose 30 mg/kg, route oral. The settings on record: in vivo. The procedure, abridged: as §1
The test system of data set [8] is Mus musculus. As to the kind of experiment: Reduction of inflammatory pain in late phase of formalin-induced mouse at 10 mg/kg, po. Type of data set: ADME, organism-based. More on the design: dose 10 mg/kg, route oral. The settings on record: in vivo. The procedure, abridged: as §1
The test system of a further data set is Rattus norvegicus. As to the kind of experiment: Ratio of drug level in rat from brain to plasma at 3 mg/kg, iv after 1 hr. The settings on record: in vivo.
A short description of data set [9]: Oral bioavailability in rat. Format: ADME, organism-based. The settings on record: in vivo.

Sequence of Metabotropic glutamate receptor 1 (P23385 whole entry): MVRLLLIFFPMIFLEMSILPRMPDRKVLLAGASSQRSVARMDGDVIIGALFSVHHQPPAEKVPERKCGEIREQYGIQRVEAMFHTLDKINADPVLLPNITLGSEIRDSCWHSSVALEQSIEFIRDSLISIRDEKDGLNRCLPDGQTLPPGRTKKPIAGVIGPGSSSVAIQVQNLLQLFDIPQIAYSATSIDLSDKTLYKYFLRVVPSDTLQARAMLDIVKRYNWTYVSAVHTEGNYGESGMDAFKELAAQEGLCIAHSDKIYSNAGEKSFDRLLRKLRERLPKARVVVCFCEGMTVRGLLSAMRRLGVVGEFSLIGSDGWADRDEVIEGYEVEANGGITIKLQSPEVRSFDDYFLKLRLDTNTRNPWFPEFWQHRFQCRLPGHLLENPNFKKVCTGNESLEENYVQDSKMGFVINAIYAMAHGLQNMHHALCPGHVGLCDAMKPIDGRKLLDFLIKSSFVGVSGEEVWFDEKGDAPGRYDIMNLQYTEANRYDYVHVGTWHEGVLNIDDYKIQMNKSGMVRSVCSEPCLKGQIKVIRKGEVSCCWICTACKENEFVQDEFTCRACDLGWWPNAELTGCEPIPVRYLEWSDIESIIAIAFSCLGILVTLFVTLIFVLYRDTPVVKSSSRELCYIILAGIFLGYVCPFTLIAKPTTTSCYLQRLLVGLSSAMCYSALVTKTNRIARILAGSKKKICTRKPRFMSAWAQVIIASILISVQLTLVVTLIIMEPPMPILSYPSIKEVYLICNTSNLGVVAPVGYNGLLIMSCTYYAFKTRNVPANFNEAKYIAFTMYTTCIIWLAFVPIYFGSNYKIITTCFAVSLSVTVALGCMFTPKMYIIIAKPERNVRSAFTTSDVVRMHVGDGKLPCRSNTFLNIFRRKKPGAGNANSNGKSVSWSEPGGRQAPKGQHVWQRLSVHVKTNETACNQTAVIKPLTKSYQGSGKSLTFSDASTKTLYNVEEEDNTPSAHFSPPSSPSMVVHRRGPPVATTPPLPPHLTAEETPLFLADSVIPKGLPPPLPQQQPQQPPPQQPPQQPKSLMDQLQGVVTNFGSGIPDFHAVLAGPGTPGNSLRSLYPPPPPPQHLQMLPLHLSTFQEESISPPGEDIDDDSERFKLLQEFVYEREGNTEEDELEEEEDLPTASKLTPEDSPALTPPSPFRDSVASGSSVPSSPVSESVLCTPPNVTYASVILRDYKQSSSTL

For orientation: IC50 means the midpoint of a concentration-inhibition curve. For the molecule `O=C(Nc1ccc2[nH]c3c(c2c1)CCNC3=O)NC12CC3CC(CC(C3)C1)C2`, the IC50 in data set [1] was found to be 4660 nM.

Regarding `O=C1NN=CC2c3cc(OCc4ccccc4)ccc3NC12` (centres undefined), the IC50 in data set [1] was found to be 1020 nM.

In the case of `O=C1CCCc2c1[nH]c1ccc(OCc3ccccc3)cc21`, in [1], the IC50 was over 10000 nM.

For the molecule `O=C1NCCc2c1[nH]c1ccc(OCC3CCCCC3)cc21`, the IC50 in [1] worked out at 5560 nM.

Broadly, the bioavailability is dose-corrected exposure relative to a reference, in per cent. What is called Cmax is the maximum level reached in the sampled fluid or tissue. Take `O=C1NCCc2c1[nH]c1ccc(OCc3ccccc3)cc21`: the bioavailability was 0% in [2] and 9% in data set [3]. For the same molecule, in data set [1], the IC50 turned out to be 104 nM. The molecule also gave a Cmax in data set [4] of 145 ng/mL.

As to `CC(N(C)C(=O)c1ccc2[nH]c3c(c2c1)CCNC3=O)C(C)(C)C` (centres undefined), the 50% inhibitory concentration (IC50) in [1] was 120 nM.

The term clearance denotes the volume of plasma or blood freed of the substance per unit of time. High values mean a high capacity for elimination, low ones a low capacity for elimination. For `O=C1NCCc2c1[nH]c1ccc(NC(=O)C34CC5CC(CC(C5)C3)C4)cc21`, in [1], the IC50 is 71 nM. The same molecule yielded a clearance in data set [5] of 52 mL/min/kg.

Regarding `O=C1NCCC2c3cc(OCc4ccccc4)ccc3NC12` (centres undefined), the IC50 in [1] came out at 1670 nM.

`O=C(NCC12CC3CC(CC(C3)C1)C2)c1ccc2[nH]c3c(c2c1)CCNC3=O`: in [1], the IC50 worked out at 312 nM.

Turning to `CC(Oc1ccc2[nH]c3c(c2c1)CCNC3=O)c1ccccc1` (centres undefined), the IC50 in data set [1] is 380 nM.

Turning to `COc1ccc2[nH]c3c(c2c1)CCNC3=O`, in data set [1], the IC50 is over 10000 nM.

In the case of `Cc1cc2[nH]c3c(c2cc1OCc1ccccc1)CCNC3=O`, the outcome in the data set on Mus musculus [6], with Mus musculus [7] and in the data set on Mus musculus [8] was Active. Moreover, the Ratio in the data set on Rattus norvegicus worked out at 6.1. In data set [9], this molecule had a bioavailability of 36%. Moreover, the IC50 in [1] turned out to be 167 nM. In addition, the Cmax in [4] was determined as 264 ng/mL.

Turning to `c1ccc(COc2ccc3c(c2)C2CCNCC2N3)cc1` (centres undefined), the IC50 in data set [1] is over 10000 nM.

In the case of `O=C1NCCc2c1[nH]c1ccc(O)cc21`, the IC50 in data set [1] is over 10000 nM.

With `O=C1NCCc2c1[nH]c1cccc(OCc3ccccc3)c21`, the IC50 in [1] turned out to be 3980 nM.

For the molecule `O=C(NC1CC2CCC1C2)c1ccc2[nH]c3c(c2c1)CCNC3=O` (centres undefined), the IC50 in data set [1] was 226 nM.

For the molecule `O=C1NCCc2c1[nH]c1cc(OCc3ccccc3)ccc21`, the half-inhibitory concentration (IC50) in [1] was 2850 nM.

For `c1ccc(COc2ccc3[nH]c4c(c3c2)CCNC4)cc1`, in data set [1], the IC50 is over 10000 nM.

With `O=C1NCCc2c1[nH]c1ccc(Oc3ccccc3)cc21`, the IC50 in [1] stood at 4070 nM.

Regarding `CC(Oc1ccc2[nH]c3c(c2c1)CCNC3=O)C(C)(C)C` (centres undefined), in data set [1], the IC50 stood at 239 nM.

With `O=C(NC1C2CC3CC(C2)CC1C3)c1ccc2[nH]c3c(c2c1)CCNC3=O` (centres undefined), the IC50 in [1] worked out at 93 nM.

Regarding `CC(NC(=O)c1ccc2[nH]c3c(c2c1)CCNC3=O)C(C)(C)C` (centres undefined), in data set [1], the IC50 was over 10000 nM.

Turning to `CCCOC(=O)c1[nH]c(C)c(C(=O)O[C@@H](C)C(C)(C)C)c1C`, the IC50 in [1] stood at 16 nM.

Regarding `O=C(NC12CC3CC(CC(C3)C1)C2)c1ccc2[nH]c3c(c2c1)CCNC3=O`, the bioavailability in data set [9] was found to be 12%. Further, the IC50 in data set [1] amounted to 71 nM. In addition, the clearance in data set [5] came to 54 mL/min/kg. Also, the Cmax in [4] was found to be 37 ng/mL.

Consider `O=C(Nc1ccccc1)c1ccc2[nH]c3c(c2c1)CCNC3=O`, for which the IC50 in [1] turned out to be 1040 nM.

Regarding `O=C1NCc2c1[nH]c1ccc(OCc3ccccc3)cc21`, the IC50 in [1] stood at 683 nM.

For the origin of these results see ChEMBL document CHEMBL1147169, “From pyrroles to 1-oxo-2,3,4,9-tetrahydro-1H-beta-carbolines: a new class of orally bioavailable mGluR1 antagonists” (Bioorg Med Chem Lett, 2007).
